From PubChem BioAssay
Compounds with a hit are over-represented: about 1.4% of the library has one in this group of screens.
CAL PDZ FP-1 – inhibitors of human CAL PDZ peptide binding. Q9HD26. inhibition, % at 24.9 µM. AID 602252. actives 0.92% (n = 300,000). purified CAL PDZ, TMR-peptide fluorescence polarization, 1 h;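 active means mean inhibition of at least 30% with at least half of replicates also reaching 30%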;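 further: 0% = DMSO neutral control and 100% = excess unlabeled competitor peptide PRC23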
CDK5 p35 inh – blocks human CDK5/p35 kinase activity; Recombinant CDK5/p35, ADP-Glo luminescence, 60 min; inhibition, % at 10 µM; actives 0.01% (n = 330,000); AID 488839;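 active means highest replicate inhibition of at least 50% and at least 75% of replicates reaching 50%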;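 further: plate controls were DMSO neutral control for no effect and GW8510 at 10 µM for full effect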
CAL PDZ FP-2 – human CAL PDZ-peptide interaction inhibition | inhibition, % at 20 µM | actives 0.02% (n = 330,000) | Q9HD26 | purified CAL PDZ, TMR-peptide fluorescence polarization, 1 h;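 active means highest replicate inhibition of at least 40%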;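 further: plate controls were DMSO neutral control wells for no effect and unlabeled competitor peptide control wells for full effect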
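Assay system – tagged CAL PDZ protein CerCALP, purified · Timing – 1 h at RT · Compound – single point, 20 µM · Measured by – fluorescence polarization from S- and P-plane intensities, G-factor corrected · Evaluation – inhibition from polarization loss · Probe or stimulus – TMR reporter peptide T*-PRC34 · Buffer or medium – pH 7.4 phosphate-saline buffer, reducing agent, detergent, IgG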
TbMetRS inhib – blocks T. brucei methionyl-tRNA synthetase activity. AID 624268. actives 0.4% (n = 360,000). inhibition, % at 11.9 µM. purified T. brucei MetRS, ATP depletion, Kinase-Glo luminescence;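 active means inhibition above a per-plate cutoff of the control wells' mean inhibition plus 3 SD, cut at about 5.5% in these data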;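 further: 0% = DMSO wells median and 100% = median of wells with control inhibitor compound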
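Material: T. brucei methionyl-tRNA synthetase, purified; reagent: substrates ATP, L-methionine and bulk Escherichia coli tRNA; dosing: 11.9 µM single point; timing: 15 min plus 2 h at 25 °C; detection: luminescence of leftover ATP; evaluation: % inhibition; control set: DMSO-only wells as low control; replicates: singlicate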
PvdQ acylase – P. aeruginosa PvdQ acylase inhibition; purified PvdQ acylase, fluorescence plate reader; actives 0.063% (n = 340,000); inhibition, % at 10 µM; AID 488965; in the data active means inhibition above about 30%, passing the limit was not always enough;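 further: 0% = vehicle neutral wells and 100% = reference inhibitor wells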
DYRK1A inh – blocks rat Dyrk1A kinase activity. actives 0.43% (n = 310,000). Q63470. inhibition, % at 12.5 µM. ADP-Glo luminescence, NFATc1 peptide; in the data active means inhibition above about 50%;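 further: plate controls were vehicle with enzyme for no effect and no enzyme for full effect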
Tb MetRS conf – confirmation of Trypanosoma brucei MetRS inhibitors | shares compounds with TbMetRS inhib | AID 624412 | actives 93% (n = 1,400) | T. brucei MetRS enzyme, luminescence (ATP depletion) | inhibition, % at 11.9 µM; in the data active means inhibition above about 7%
Jurkat tox – counter-screen for T. brucei MetRS inhibitors: Jurkat cell cytotoxicity; shares compounds with TbMetRS inhib; AID 624413; actives 12% (n = 1,400); Jurkat cells viability, ATP luminescence; inhibition, % at 8.3 µM; in the data active means inhibition above about 15%;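 further: 0% = vehicle and 100% = reference inhibitor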
TbMetRS FP orth – orthogonal test for Trypanosoma brucei MetRS inhibitors; shares compounds with TbMetRS inhib; purified T. brucei MetRS, fluorescence polarization; inhibition, % at 11.9 µM; actives 44% (n = 1,400); AID 651607; in the data active means inhibition above about 17%;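 further: 0% = vehicle wells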
Active calls of the source: *; / = no result given.

SMILES	CAL PDZ FP-1	CDK5 p35 inh	CAL PDZ FP-2	TbMetRS inhib	PvdQ acylase	DYRK1A inh	Tb MetRS conf	Jurkat tox	TbMetRS FP orth
COc1cc(OC)cc(C(=O)Oc2ccc(/C=N/Nc3nc4ccccc4s3)cc2OC)c1	/	-2	-1	0	0	-2	/	/	/
CC1CCCCC1NC(=O)c1ccc(-n2cncn2)c([N+](=O)[O-])c1 (stereo unspecified)	0	1	-2	37*	-17	7	73*	-7	41*
COc1ccc(-c2sc3ccccc3c2-c2ccc(OC)cc2F)cc1	/	/	/	-1	/	/	/	/	/
COc1ccccc1CC(Cc1nc2ccccc2[nH]1)c1nc2ccccc2[nH]1 (stereo unspecified)	-1	0	-2	5.7*	-11	0	11*	3	3
COc1ccc(S(=O)(=O)NC(=O)C2(C)CCN2C(=O)C2CC2)cc1 (stereo unspecified)	/	/	/	11*	/	/	5.8*	-4	-5
CCOc1ccc(CONS(=O)(=O)c2ccc(NC(C)=O)cc2)cc1Cl	-8	-2	0	42*	-6	-8	67*	7	57*
O=C(NCc1cc(Cl)cc(Cl)c1)c1ccc2nc([C@@H]3O[C@H](CO)[C@@H](O)[C@H]3O)[nH]c2c1	/	/	/	11*	/	/	45*	-2	25*
COCC(=O)N1C[C@H](C)[C@H](OC)CN(C)C(=O)c2cc(NC(=O)Nc3cccc(F)c3)ccc2OC[C@@H]1C	/	/	/	34*	/	/	43*	-3	18*
O=C1C(=C(c2ccccc2)N2CCOCC2)Cc2ccccc21	/	/	/	0	/	/	/	/	/
CCCCNC(=O)c1nc(-c2cccnc2OC)oc1-c1ccc(Cl)cc1	/	/	/	0	/	/	/	/	/
CC(C)CNC(=O)C1(C)CCN1C(=O)c1ccc(C(C)(C)C)cc1 (stereo unspecified)	/	/	/	0	/	/	/	/	/
CCCCn1nnnc1C(c1ccccc1)N1CCN(C/C=C/c2ccccc2)CC1 (stereo unspecified)	/	/	/	-1	/	/	/	/	/
O=C(NCc1ccccn1)[C@@H]1CCCN1C(=O)[C@@H]1CCCN1	/	/	/	-1	/	/	/	/	/
O=C1[C@H]2[C@@H]3CCN1CCC[C@@H]2C=C[C@@H]3c1ccc(Br)cc1	/	/	/	0	/	/	/	/	/
CC(CCc1ccccc1)NC(=O)c1ccc(-n2cncn2)c([N+](=O)[O-])c1 (stereo unspecified)	0	1	-2	26*	-6	8	55*	5	31*
CC1(C(=O)NS(=O)(=O)c2cccc(OC(F)F)c2)CCN1C(=O)C1CCCCC1 (stereo unspecified)	/	/	/	0	/	/	/	/	/
CCC(CC)C(=O)N(C)c1c(C)nc2c(OCc3ccc(C#N)cc3)cccn12	/	/	/	0	/	/	/	/	/
Oc1ccc(Cl)cc1CNc1cnc2ccccc2c1	-3	-2	-1	13*	-30	9	14*	30*	10
CN(C)c1ccc(NC(=O)Cn2cc3c(n2)CCCC3)cc1	/	-1	-1	16*	-22	11	16*	21*	4
CS(=O)(=O)Cc1nc2ccccc2n1CC(=O)Nc1cccc(S(=O)(=O)N2CCCC2)c1	/	0	-1	10*	1	0	33*	0	10
O=c1c(Cc2ccc(Cl)cc2Cl)c(O)ccn1CCCN1CCOCC1	-3	0	-3	32*	-9	0	51*	-3	20*
Clc1cccc(Cc2c(C3CCCCC3)nc3c4ccccc4ccn23)c1	/	/	/	0	/	/	/	/	/
Cc1cc(SCC(=O)N/N=C/c2ccc(O)c(O)c2)c(C)cc1Br	-2	0	-2	41*	2	-7	82*	15*	56*
